Converted amounts (≈) assume the structure as drawn.
Legend:
Format in all cases: functional
[1] = test system: Staphylococcus aureus; test: Antibacterial activity against Staphylococcus aureus RN4220 with rplC G152D mutation
Procedure, shortened: (§1)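 Spontaneous first-step mutants of S. aureus RN4220. An overnight brain heart infusion culture was plated on LB agar with 1.0 µg/ml tiamulin. Colonies were patched to drug-free LB for 16 h at 37°C, then replica plated on LB agar with 1, 5, 10 and 20 µg/ml tiamulin. The rplC (L3) mutation was identified by colony PCR and sequencing.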

[2] = test system: Staphylococcus aureus; test: Antibacterial activity against Staphylococcus aureus RN4220 with rplC G155R mutation; procedure, shortened: as §1
[3] = test system: Staphylococcus aureus; test: Antibacterial activity against Staphylococcus aureus RN4220 with rplC G152D, D159Y, G155R and A150T mutation
Procedure, shortened: (§2)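 Third-step mutants: second-step mutants were plated on five other pleuromutilins, each at 2 times its own MIC. Colonies appearing after extended incubation were replated at the selective concentration to confirm resistance. L3 was sequenced by colony PCR. These isolates grow very slowly; colonies form on blood agar only after more than 72 h.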

[4] = test system: Staphylococcus aureus; test: Antibacterial activity against wild type Staphylococcus aureus RN4220
[5] = test system: Staphylococcus aureus; test: Antibacterial activity against Staphylococcus aureus 2A1-7 fast1 with rplC D159Y and unmapped mutation
Procedure, shortened: (§3)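 Fast-growing variants of slow third-step mutants. Single colonies were streaked on unsupplemented LB agar and held more than 3 days at 37°C. At least 2 fast-growing colonies per mutant were purified on LB agar, then taken for MIC testing and sequencing.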

[6] = test system: Staphylococcus aureus; test: Antibacterial activity against Staphylococcus aureus 2A1-1 fast1 with rplC D159Y and unmapped mutation; procedure, shortened: as §3
[7] = test system: Staphylococcus aureus; test: Antibacterial activity against Staphylococcus aureus 2A1-1 fast2 with rplC D159Y and unmapped mutation; procedure, shortened: as §3
[8] = test system: Staphylococcus aureus; test: Antibacterial activity against Staphylococcus aureus RN4220 with rplC S158L mutation; procedure, shortened: as §1
[9] = test system: Staphylococcus aureus; test: Antibacterial activity against Staphylococcus aureus RN4220 with rplC G152D and D159Y mutation
Procedure, shortened: (§4)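 Second-step mutants came from the first-step L3 G152D RN4220 mutant. An overnight culture (2 x 10^9 CFU total) was plated on LB agar with 10 µg/ml tiamulin. Colonies were recultured on 10 µg/ml tiamulin to confirm resistance. L3 was sequenced after colony PCR.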

[10] = test system: Staphylococcus aureus; test: Antibacterial activity against Staphylococcus aureus 2A1-7 with rplC G152D, D159Y and unmapped mutation; procedure, shortened: as §2
[11] = test system: Staphylococcus aureus; test: Antibacterial activity against Staphylococcus aureus 2A1-7 fast2 with rplC D159Y and unmapped mutation; procedure, shortened: as §3
[12] = test system: Staphylococcus aureus; test: Antibacterial activity against Staphylococcus aureus 2A1-8 with rplC G152D, D159Y and unmapped mutation; procedure, shortened: as §2
[13] = test system: Staphylococcus aureus; test: Antibacterial activity against Staphylococcus aureus RN4220 with rplC D159Y mutation; procedure, shortened: as §1
[14] = test system: Staphylococcus aureus; test: Antibacterial activity against Staphylococcus aureus RN4220 with rplC G152D, D159Y and G144R mutation; procedure, shortened: as §2
[15] = test system: Staphylococcus aureus; test: Antibacterial activity against Staphylococcus aureus RN4220 with rplC G152D, D159Y and G155R mutation; procedure, shortened: as §2
[16] = test system: Staphylococcus aureus; test: Antibacterial activity against Staphylococcus aureus RN4220 with rplC G152D and G155R mutation; procedure, shortened: as §4
[17] = test system: Staphylococcus aureus; test: Antibacterial activity against Staphylococcus aureus RN4220 with rplC G152D, D159Y, G155R and H134N mutation; procedure, shortened: as §2
[18] = test system: Staphylococcus aureus; test: Antibacterial activity against Staphylococcus aureus 2A1-1 with rplC G152D, D159Y and unmapped mutation; procedure, shortened: as §2

| Structure (SMILES) | MIC [1] | MIC [2] | MIC [3] | MIC [4] | MIC [5] | MIC [6] | MIC [7] | MIC [8] | MIC [9] | MIC [10] | MIC [11] | MIC [12] | MIC [13] | MIC [14] | MIC [15] | MIC [16] | MIC [17] | MIC [18] |
| --- | --- | --- | --- | --- | --- | --- | --- | --- | --- | --- | --- | --- | --- | --- | --- | --- | --- | --- |
| C=C[C@]1(C)C[C@@H](OC(=O)CS[C@@H]2C[C@H]3CC[C@@H](C2)N3C)[C@]2(C)[C@H](C)CC[C@]3(CCC(=O)[C@H]32)[C@@H](C)[C@@H]1O [RETAPAMULIN] | 0.25 µg/mL (≈ 0.483 µM) | 0.5 µg/mL (≈ 0.966 µM) | 0.25 µg/mL (≈ 0.483 µM) | ≤ 0.06 µg/mL | 0.25 µg/mL (≈ 0.483 µM) | 0.25 µg/mL (≈ 0.483 µM) | 0.25 µg/mL (≈ 0.483 µM) | 0.25 µg/mL (≈ 0.483 µM) | 1 µg/mL (≈ 1.93 µM) | 8 µg/mL (≈ 15.5 µM) | 0.25 µg/mL (≈ 0.483 µM) | 2 µg/mL (≈ 3.86 µM) | 0.25 µg/mL (≈ 0.483 µM) | 4 µg/mL (≈ 7.73 µM) | 4 µg/mL (≈ 7.73 µM) | 1 µg/mL (≈ 1.93 µM) | 0.125 µg/mL (≈ 0.241 µM) | 8 µg/mL (≈ 15.5 µM) |
| C/C(=C\C(=O)OCCCCCCCCC(=O)O)C[C@@H]1OC[C@H](C[C@@H]2O[C@H]2[C@@H](C)[C@H](C)O)[C@@H](O)[C@H]1O [MUPIROCIN] | 0.06 µg/mL (≈ 0.12 µM) | 0.06 µg/mL (≈ 0.12 µM) | 0.06 µg/mL (≈ 0.12 µM) | 0.06 µg/mL (≈ 0.12 µM) |  |  |  | 0.06 µg/mL (≈ 0.12 µM) | 0.06 µg/mL (≈ 0.12 µM) |  |  |  | 0.06 µg/mL (≈ 0.12 µM) | 0.06 µg/mL (≈ 0.12 µM) | 0.06 µg/mL (≈ 0.12 µM) | 0.06 µg/mL (≈ 0.12 µM) | 0.06 µg/mL (≈ 0.12 µM) |  |
| O=C(N[C@H](CO)[C@H](O)c1ccc([N+](=O)[O-])cc1)C(Cl)Cl [CHLORAMPHENICOL] | 8 µg/mL (≈ 24.8 µM) | 8 µg/mL (≈ 24.8 µM) | 8 µg/mL (≈ 24.8 µM) | 4 µg/mL (≈ 12.4 µM) | 8 µg/mL (≈ 24.8 µM) | 8 µg/mL (≈ 24.8 µM) | 8 µg/mL (≈ 24.8 µM) | 4 µg/mL (≈ 12.4 µM) | 8 µg/mL (≈ 24.8 µM) | 4 µg/mL (≈ 12.4 µM) | 8 µg/mL (≈ 24.8 µM) | 4 µg/mL (≈ 12.4 µM) | 4 µg/mL (≈ 12.4 µM) | 8 µg/mL (≈ 24.8 µM) | 4 µg/mL (≈ 12.4 µM) | 8 µg/mL (≈ 24.8 µM) | 8 µg/mL (≈ 24.8 µM) | 8 µg/mL (≈ 24.8 µM) |
| CN(C)[C@@H]1C(O)=C(C(N)=O)C(=O)[C@@]2(O)C(O)=C3C(=O)c4c(O)cccc4[C@@](C)(O)[C@H]3C[C@@H]12 [TETRACYCLINE] | 0.25 µg/mL (≈ 0.563 µM) | 0.25 µg/mL (≈ 0.563 µM) | 0.25 µg/mL (≈ 0.563 µM) | 0.25 µg/mL (≈ 0.563 µM) | 0.25 µg/mL (≈ 0.563 µM) | 0.25 µg/mL (≈ 0.563 µM) | 0.25 µg/mL (≈ 0.563 µM) | 0.25 µg/mL (≈ 0.563 µM) | 0.25 µg/mL (≈ 0.563 µM) | ≤ 0.06 µg/mL | 0.25 µg/mL (≈ 0.563 µM) | ≤ 0.06 µg/mL | 0.25 µg/mL (≈ 0.563 µM) | 0.25 µg/mL (≈ 0.563 µM) | 0.25 µg/mL (≈ 0.563 µM) | 0.25 µg/mL (≈ 0.563 µM) | 0.25 µg/mL (≈ 0.563 µM) | ≤ 0.06 µg/mL |
| C[C@H]1COc2c(N3CCN(C)CC3)c(F)cc3c(=O)c(C(=O)O)cn1c23.C[C@H]1COc2c(N3CCN(C)CC3)c(F)cc3c(=O)c(C(=O)O)cn1c23.O [LEVOFLOXACIN] | 0.5 µg/mL | 0.5 µg/mL | 0.125 µg/mL | 0.5 µg/mL | 0.25 µg/mL | 0.5 µg/mL | 0.25 µg/mL | 0.5 µg/mL | 0.25 µg/mL | 0.25 µg/mL | 0.25 µg/mL | 0.25 µg/mL | 0.5 µg/mL | 0.25 µg/mL | 0.25 µg/mL | 0.25 µg/mL | 0.5 µg/mL | 0.25 µg/mL |
| C=C[C@]1(C)C[C@@H](OC(=O)CSCCN(CC)CC)[C@]2(C)[C@H](C)CC[C@]3(CCC(=O)[C@H]32)[C@@H](C)[C@@H]1O [TIAMULIN] | 4 µg/mL (≈ 8.1 µM) | 4 µg/mL (≈ 8.1 µM) | 4 µg/mL (≈ 8.1 µM) | 0.25 µg/mL (≈ 0.506 µM) | 2 µg/mL (≈ 4.05 µM) | 2 µg/mL (≈ 4.05 µM) | 2 µg/mL (≈ 4.05 µM) | 2 µg/mL (≈ 4.05 µM) | 16 µg/mL (≈ 32.4 µM) | 64 µg/mL (≈ 130 µM) | 2 µg/mL (≈ 4.05 µM) | 32 µg/mL (≈ 64.8 µM) | 4 µg/mL (≈ 8.1 µM) | 32 µg/mL (≈ 64.8 µM) | > 64 µg/mL | 16 µg/mL (≈ 32.4 µM) | 2 µg/mL (≈ 4.05 µM) | 64 µg/mL (≈ 130 µM) |
